Source: PubChem (The Scripps Research Institute Molecular Screening Center)
Rows were chosen to be rich in hits. Some 1.8% of all compounds tested hit in one or more screens of this group.
CHRM5 PAM: human M5 muscarinic receptor positive allosteric modulators, primary screen, CHO-K1 cells, Fluo-8 calcium fluorescence. activation, % at 3 µM. actives 0.3% (n = 360,000). Muscarinic acetylcholine receptor M5 (Homo sapiens), P08912. CHO-K1 hM5, ACh EC20 PAM; 0% = ACh EC20, 100% = ACh EC100. AID 624038, 2012;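 active = activation above the run cutoff, the mean activation of all test compounds plus 3 SD, cut at about 18% in these data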
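Measured by: Fluo-8 calcium fluorescence; material: human M5 receptor in CHO-K1 cells; schedule: Post-acetylcholine fluorescence recording 140 s; benchmarks: low control EC20 acetylcholine (0%), high control EC100 acetylcholine (100%); read-out: Max/basal fluorescence ratio as % of EC20–EC100 ACh window; compound: single dose, 3 µM nominal final test concentration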
CHRM4 antagonist: human M4 muscarinic receptor antagonists, primary screen, CHO cells, Fluo-8 calcium fluorescence. actives 0.73% (n = 360,000). AID 624125, 2012. inhibition, % at 3 µM. CHO-hM4 cells, ACh EC80;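 active = inhibition above its plate's cutoff, the mean inhibition of sample wells plus 3 SD, cut at about 27% in these data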;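 note: 0% = acetylcholine EC80 with DMSO and 100% = DMSO without agonist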
Target sequence (P08173 whole entry, looked up): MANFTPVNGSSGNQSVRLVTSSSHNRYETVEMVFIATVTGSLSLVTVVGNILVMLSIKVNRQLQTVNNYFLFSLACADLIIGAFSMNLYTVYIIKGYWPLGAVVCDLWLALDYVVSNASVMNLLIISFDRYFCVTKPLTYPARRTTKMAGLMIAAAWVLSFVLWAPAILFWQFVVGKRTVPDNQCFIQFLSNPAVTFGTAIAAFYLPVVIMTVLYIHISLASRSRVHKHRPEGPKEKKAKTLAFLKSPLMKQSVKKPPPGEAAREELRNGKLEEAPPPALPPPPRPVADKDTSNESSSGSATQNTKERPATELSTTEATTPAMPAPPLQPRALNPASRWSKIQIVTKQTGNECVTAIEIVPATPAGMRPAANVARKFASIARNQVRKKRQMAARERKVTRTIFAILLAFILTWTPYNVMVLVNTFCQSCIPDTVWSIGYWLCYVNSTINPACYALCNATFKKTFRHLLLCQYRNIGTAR
CHRM5 agonist: human M5 muscarinic receptor agonists, primary screen, CHO-K1 cells, Fluo-8 calcium fluorescence; activation, % at 3 µM; actives 0.19% (n = 360,000); AID 624037, 2012; CHO-K1 hM5 cells; 0% DMSO wells, 100% maximal acetylcholine response; Muscarinic acetylcholine receptor M5 (Homo sapiens), P08912;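 active = activation above the run's mean over test compounds plus 3 SD, cut at about 23% in these data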;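 note: signal is peak over basal fluorescence ratio across the kinetic read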
CHRM4 PAM: human M4 muscarinic receptor positive allosteric modulators, primary screen, CHO-K1 cells, Fluo-8 calcium fluorescence. Muscarinic acetylcholine receptor M4 (Homo sapiens), P08173. CHO-K1 hM4/Gqi5, ACh EC20; 0% = ACh EC20, 100% = maximal ACh. activation, % at 3 µM. actives 0.4% (n = 360,000). AID 624126, 2012;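 active = activation above its plate's cutoff, the mean activation of sample wells plus 3 SD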
M4 ag: human M4 muscarinic receptor agonists, primary screen, CHO-K1 cells, Fluo-8 calcium fluorescence; Muscarinic acetylcholine receptor M4 (Homo sapiens), P08173; AID 624127, 2012; activation, % at 3 µM; actives 0.14% (n = 360,000); CHO-K1 hM4/Gqi5; vehicle 0%, full acetylcholine response 100%;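 active = activation above the run mean over all test wells plus 3 SD, cut at about 32% in these data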;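 note: peak over basal fluorescence ratio per well then scaled between controls; 0% = DMSO wells and 100% = acetylcholine at EC100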
M5 antag: human M5 muscarinic receptor antagonists, primary screen, CHO cells, Fluo-8 calcium fluorescence; Muscarinic acetylcholine receptor M5 (Homo sapiens), P08912; CHO-hM5 cells, ACh EC80; inhibition, % at 3 µM; actives 0.59% (n = 360,000);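 active = inhibition above a per-plate cutoff, the mean of that plate's test compounds plus 3 SD, cut at about 27% in these data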;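 note: 0% = acetylcholine EC80 with DMSO and 100% = DMSO without agonist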
* = called active by the depositor.

SMILES	CHRM5 PAM	CHRM4 antagonist	CHRM5 agonist	CHRM4 PAM	M4 ag	M5 antag
COc1cc(NC(=O)COc2ccc(-n3ccnc3)cc2)cc(OC)c1	-10	7	3	-9	7	11
Nc1[nH]n2c(=O)c3c(nc2c1N=Nc1ccc(Cl)cc1)CCCC3	1	-8	-1	9	0	0
CCN(CC)C(=O)COc1ccc(N(C)S(=O)(=O)c2ccc(NC(C)=O)cc2)cc1	-1	7	-1	8	2	4
CN1C(=O)c2cccc3c(N(C)C)ccc(c23)C1=O	-10	11	41*	-6	15	21
O=C(NCCc1cn2ccccc2n1)c1cc(COc2ccc3ncccc3c2)on1	-32	36*	6	-28	31	33*
C/C(=N\NC(=O)c1cccc(C)c1)c1ccc(N2CCOCC2)cc1	19*	-20	-2	3	3	-10
CN(C)CC(=O)N[C@@H]1C=C[C@@H](CC(=O)NCCN2CCCCC2)O[C@@H]1CO	10	-19	1	12	2	-13
CC(Oc1ccc(F)cc1)C(=O)Nc1ccc(S(=O)(=O)NC2=NCCCCC2)cc1 (stereo not given)	-7	1	17	2	17	15
Cc1cc(C)n2nc(SCc3nnc(SCCCCl)o3)nc2n1	-7	32*	-3	-14	2	7
O=C(CCNC(=O)c1ccco1)Nc1ccccc1	2	-12	-1	16*	2	9
CCN(CC)c1ncnc2c1ncn2Cc1c(Cl)cccc1Cl	0	-9	-3	22*	1	-9
c1ccc(CCCNc2ncnc3nc[nH]c23)cc1	-9	-10	9	-1	14	-3
CCn1cc(/C=C(\NC(=O)c2ccccc2F)C(=O)NCCCn2ccnc2)c2ccccc21	2	-5	-5	-1	4	-2
Nc1ccc(-c2nc3ccc(N)cc3[nH]2)cc1	-14	7	1	-8	10	15
CCCCOC(=O)C1=C(C)NC(=O)NC1c1ccc(OC)cc1 (stereo not given)	18*	-7	-2	1	1	-9
CCOC(=O)c1ccc(N2C(=O)C(O)=C(C(C)=O)C2c2ccc([N+](=O)[O-])cc2)cc1 (stereo not given)	19*	-2	4	0	1	-5
CNC(=O)CSc1nnc(-c2ccco2)n1-c1ccc(C)cc1	5	-4	-5	10	2	2
C#CCNC(=O)C[C@@H]1C[C@@]2(C(=O)OC)CCCCC=C2N(Cc2ccco2)C1=O	14	-2	7	6	1	-17
FC(F)(F)c1cccc(NC(=S)Nc2ccc(Cl)c(Cl)c2)c1	-6	3	8	-1	6	6
COc1cc(-n2c(=O)c3ccccc3n(Cc3cccc(F)c3)c2=O)cc(OC)c1OC	8	1	0	-6	0	-17
CCc1ccccc1N1C(=O)[C@@H]2Cc3ccccc3CN2C1=O	-7	4	-2	-5	1	14
Brc1ccc(CN2CCCCCC2)cc1	4	1	-12	4	1	6
CC(C)(C)C(=O)Nc1nnc(SCC(=O)NC2CC2)s1	-3	12	-1	-9	0	8
CCOC(=O)C1CCN(C(=O)COC(=O)/C=C/c2ccccc2)CC1	3	-13	7	9	2	-3
Cc1nc(-c2ccccc2)sc1C1(C)CC(c2ccc(OC(F)(F)F)cc2)=NO1 (stereo not given)	18*	-23	1	7	1	-4
SMILES	CHRM5 PAM	CHRM4 antagonist	CHRM5 agonist	CHRM4 PAM	M4 ag	M5 antag
O=C(NCc1ccco1)C1CCN(C(=O)c2ccc([N+](=O)[O-])cc2)CC1	3	15	-3	2	1	5
O=C(Nc1ccc2c(c1)OCO2)c1ccc2sc([C@H]3C[C@H](O)[C@@H](CO)O3)nc2c1	-2	-19	0	16*	1	-4
Cc1ccc(C(=O)Sc2cccccc2=O)cc1	-7	57*	3	-8	8	42*
CCCSc1ccc([C@@H]2[C@@H]3C(=O)N(C)C(=O)[C@@H]3[C@]3(C(=O)OC)CCCN23)cc1OC	-10	-4	3	3	2	5
COc1ccc(NC(=S)N(CCCN2CCCCC2)Cc2cccs2)cc1	-18	40*	-7	-38	3	12
Nc1c(C(=O)c2ccc(Cl)cc2)sc2nc3c(cc12)CCC3	-2	10	-2	23*	1	7
CSC1=NSC2=NC(=O)/C(=C\c3cccs3)C(=N)N12	0	3	5	-1	2	-2
Cc1c(Cl)cccc1NC(=S)NCC1COc2ccccc2O1 (stereo not given)	-20	4	-1	-14	14	39*
O=C(O)CC(SCC(=O)Nc1ccc(S(=O)(=O)N2CCCC2)cc1)C(=O)O (stereo not given)	-5	-19	-6	7	-1	-3
Cc1cc(C)c2sc(NC(=O)C3=COCCO3)nc2c1	0	-9	-1	22*	3	2
Cc1cc(C)n2nc(SCC(=O)N3CCCC3)nc2n1	24*	-12	4	8	1	-13
COc1ccc(OC)c(/C=N/NC(=O)C(=O)N2CCCCCC2)c1	-2	-5	0	-1	2	1
c1ccc(CN2CCC(Nc3ncnc4sccc34)CC2)cc1	-1	2	-1	1	0	12
O=C(/C=C/c1ccccc1)NC(NC(=S)Nc1ccc(Cl)cc1Cl)C(Cl)(Cl)Cl (stereo not given)	-19	9	1	-24	11	34*
Cc1ccc(Nc2cc(C)nn2-c2nc(C)cc(=O)[nH]2)cc1	-2	59*	-6	2	-2	41*
